# In ChEMBL document CHEMBL3351274, “Sensitization of tumor necrosis factor-related apoptosis-inducing ligand (TRAIL)-resistant primary prostate cancer cells by isoegomaketone from Perilla frutescens” (J Nat Prod, 2014):
# Active and inactive are the calls of the source. No cut-off for these calls is given here.
# Assays:
# [1] = Induction of apoptosis in human RC-58T/h/SA#4 cells assessed as Bax activation at 20 uM after 24 hrs by immunoblotting analysis relative to untreated control; assay type: functional
# How it was run: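 Cells grown in DMEM/10% FBS at 37 °C, 5% CO2, then treated 24 h with compound (20 μM) with or without TRAIL (100 ng/mL). Whole lysates were used for Bax and Bcl-2. Cytosolic and mitochondrial fractions were prepared with a mitochondria isolation kit for AIF and cytochrome c. Blotting used 10 μg protein/lane, 12% SDS-PAGE, nitrocellulose, overnight primary antibody at 4 °C and ECL detection.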
# [2] = Sensitization of TRAIL-induced apoptosis in human RC-58T/h/SA#4 cells assessed as AIF level in cytosol at 20 uM after 24 hrs by immunoblotting analysis relative to untreated control; assay type: functional
# How it was run: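 Cells given 20 μM compound and/or 100 ng/mL TRAIL for 24 h. Mitochondrial and cytosolic fractions prepared with a mitochondria isolation kit. Fractions resolved by 12% SDS-PAGE at 10 μg/lane and immunoblotted with anti-cytochrome c or anti-AIF overnight at 4 °C, then HRP secondary and ECL detection.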
# [3] = Induction of apoptosis in human RC-58T/h/SA#4 cells assessed as DR4 expression at 10 uM after 24 hrs by immunoblotting analysis relative to untreated control; assay type: functional
# [4] = Induction of apoptosis in human RC-58T/h/SA#4 cells assessed as DR5 expression at 5 uM after 24 hrs by immunoblotting analysis relative to untreated control; assay type: functional
# [5] = Induction of apoptosis in human RC-58T/h/SA#4 cells assessed as DR5 expression at 10 uM after 24 hrs by immunoblotting analysis relative to untreated control; assay type: functional
# [6] = Induction of apoptosis in human RC-58T/h/SA#4 cells assessed as DR5 expression at 40 uM after 24 hrs by immunoblotting analysis relative to untreated control; assay type: functional
# [7] = Induction of apoptosis in human RC-58T/h/SA#4 cells assessed as DR4 expression at 20 uM after 12 hrs by immunoblotting analysis relative to untreated control; assay type: functional
# [8] = Induction of apoptosis in human RC-58T/h/SA#4 cells assessed as DR4 expression at 20 uM after 24 hrs by immunoblotting analysis relative to untreated control; assay type: functional
# [9] = Sensitization of TRAIL-induced apoptosis in human RC-58T/h/SA#4 cells assessed as accumulation at Sub-G1 phase at 20 uM after 24 hrs by annexin-V/propidium iodide staining-based flow cytometry in presence of Dr5 Fc chimera (reference value: 4.8%); assay type: functional
# [10] = Sensitization of TRAIL-induced apoptosis in human RC-58T/h/SA#4 cells assessed as procaspase-8 activation at 20 uM after 24 hrs by immunoblotting analysis in presence of Dr5 Fc chimera relative to untreated control; assay type: functional
# How it was run: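 Cells pretreated 2 h with 100 ng/mL DR5 Fc chimera, then given 20 μM compound and/or 100 ng/mL TRAIL for 24 h. Total lysates immunoblotted (12% SDS-PAGE, nitrocellulose) for caspase-3, -8, -9 and PARP cleavage, with HRP secondary and ECL detection.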
# Homo sapiens [11] = species on record: Homo sapiens; experiment: Induction of apoptosis in human RC-58T/h/SA#4 cells assessed as CHOP expression after 3 to 24 hrs by immunoblotting analysis relative to untreated control; assay type: functional, cell-based
# How it was run: (§1)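 RC-58T/h/SA#4 cells seeded at 5 × 10^4 cells/mL and cultured 24 h, then given compound across a concentration series or at fixed dose over a time course. Lysates were quantified by BCA. 10 μg protein/lane run on 12% SDS-PAGE and transferred to nitrocellulose. Blots probed for p53, CHOP and β-actin with HRP secondary and ECL.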
# [12] = Induction of apoptosis in human RC-58T/h/SA#4 cells assessed as p53 expression at 10 uM after 24 hrs by immunoblotting analysis relative to untreated control; assay type: functional; how it was run: as §1
# [13] = Induction of apoptosis in human RC-58T/h/SA#4 cells assessed as p53 expression at 20 uM after 24 hrs by immunoblotting analysis relative to untreated control; assay type: functional; how it was run: as §1
# [14] = Induction of apoptosis in human RC-58T/h/SA#4 cells assessed as p53 expression at 40 uM after 24 hrs by immunoblotting analysis relative to untreated control; assay type: functional
# How it was run: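 RC-58T/h/SA#4 cells (DMEM, 10% FBS, 37 °C, 5% CO2) exposed to the compound over a concentration range or time course. Lysates run on 12% SDS-PAGE at 10 μg protein/lane, transferred to nitrocellulose and blocked with BSA. Blots probed overnight at 4 °C with anti-p53, then HRP secondary antibody, ECL detection; β-actin as loading control.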
# [15] = Induction of apoptosis in human RC-58T/h/SA#4 cells assessed as CHOP expression at 5 uM after 24 hrs by immunoblotting analysis relative to untreated control; assay type: functional; how it was run: as §1
# [16] = Induction of apoptosis in human RC-58T/h/SA#4 cells assessed as CHOP expression at 40 uM after 24 hrs by immunoblotting analysis relative to untreated control; assay type: functional; how it was run: as §1
# [17] = Induction of apoptosis in human RC-58T/h/SA#4 cells assessed as p53 expression at 20 uM after 18 hrs by immunoblotting analysis relative to untreated control; assay type: functional; how it was run: as §1
# [18] = Induction of apoptosis in human RC-58T/h/SA#4 cells assessed as CHOP expression at 20 uM after 3 hrs by immunoblotting analysis relative to untreated control; assay type: functional; how it was run: as §1
# [19] = Induction of apoptosis in human RC-58T/h/SA#4 cells assessed as CHOP expression at 20 uM after 6 hrs by immunoblotting analysis relative to untreated control; assay type: functional; how it was run: as §1
# Homo sapiens [20] = species on record: Homo sapiens; experiment: Induction of apoptosis in human RC-58T/h/SA#4 cells at 20 uM after 24 hrs by annexin-V/propidium iodide staining-based flow cytometry relative to control; assay type: functional, cell-based
# How it was run: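 RC-58T/h/SA#4 cells seeded at 1 × 10^5 cells/mL in 6-well plates and given 20 μM compound and/or 100 ng/mL TRAIL for 24 h. Cells washed in ice-cold PBS, labelled with annexin V Alexa Fluor 488 for 30 min at 4 °C in the dark, then with PI. Annexin V-positive fraction counted by flow cytometry; three independent experiments, means ± SD, Student's t-test.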
# [21] = Sensitization of TRAIL-induced apoptosis in human RC-58T/h/SA#4 cells assessed as procaspase-9 activation at 20 uM after 24 hrs by immunoblotting analysis relative to untreated control; assay type: functional
# How it was run: (§2)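 Cells seeded at 5 × 10^4 cells/mL and cultured 24 h, then given 20 μM compound and/or 100 ng/mL TRAIL for 24 h. Whole-cell lysate made in Tris/NaCl/EDTA/NaF/pyrophosphate/PMSF/aprotinin buffer, 30 min on ice, protein measured by BCA. 12% SDS-PAGE at 10 μg/lane, nitrocellulose blot, primary antibodies (caspase-3, -8, -9, Bax, Bcl-2, PARP) overnight at 4 °C, HRP secondary, ECL.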
# [22] = Induction of apoptosis in human RC-58T/h/SA#4 cells assessed as procaspase-9 activation at 20 uM after 24 hrs by immunoblotting analysis relative to untreated control; assay type: functional; how it was run: as §2
# [23] = Induction of apoptosis in human RC-58T/h/SA#4 cells assessed as procaspase-3 activation at 20 uM after 24 hrs by immunoblotting analysis relative to untreated control; assay type: functional; how it was run: as §2
compound,measurement,setting,value
CC(C)/C=C/C(=O)c1ccoc1,Ratio,[1],1.5
same,Ratio,[2],1.2
same,Ratio,[3],1
same,Ratio,[4],1.1
same,Ratio,[5],1.2
same,Ratio,[6],1.3
same,Ratio,[7],1
same,Ratio,[8],1
same,Activity,[9],14.3%
same,Ratio,[10],0.8
same,Activity,Homo sapiens [11],Dose-dependent effect
same,Ratio,[12],2
same,Ratio,[13],2.3
same,Ratio,[14],2.4
same,Ratio,[15],1.3
same,Ratio,[16],2
same,Ratio,[17],2.2
same,Ratio,[18],1
same,Ratio,[19],1
same,Activity,Homo sapiens [20],Active
same,Ratio,[21],0.5
same,Ratio,[22],0.8
same,Ratio,[23],1
